Read-outs that look alike come from different tables or passages of the source.
Columns and labels:
[1] = for duration of significantly lowered serum calcium / lowest level of serum calcium: 3 mg/kg subcutaneous; for lowest level of serum calcium: from 2.2 mM
[2] = system: PTH secretion from parathyroid glands; test: Ex vivo parathyroid gland culture: PTH secretion and Ca2+ set-point; format: cell-based, mouse
In short: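 Glands from 4-week-old wild-type C57/B6 mice, incubated sequentially with rising test compound (0.01 nM–50 µM) at 0.75 mM [Ca2+]e for dose-response. For set-point, 50 or 500 nM compound under rising [Ca2+]e. PTH secretion rate per gland per hour was normalized between vehicle basal rate (0.5 mM) and rate at 3.0 mM. Set-point is the [Ca2+]e suppressing 50% of Ca-suppressible secretion. n = 8 gland groups, mean ± SEM.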

in vivo = settings: male, CD-1, mouse, sc, 3 mg/kg
serum PTH = test: Serum PTH after subcutaneous injection; format: in vivo, C57/B6 mice; settings: WT B6 mice
In short: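 Wild-type B6 mice given subcutaneous injections. Serum PTH was followed over 8 h after 1 mg/kg or 10 mg/kg. Dose comparison used serum PTH sampled 30 min after injection at several doses. n = 10 mice per dose, n = 5 at 10 mg/kg. Reference compound doses were corrected for molecular weight to match molar amounts. Unpaired Student's t-test.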

[3] = plasma, 3 mg/kg subcutaneous, CD-1 mice
[4] = 1 mg/kg (3.1 µmol/kg, equimolar) subcutaneous

Row | duration of significantly lowered serum calcium [1] | lowest level of serum calcium [1] [mM] | Cmax (in vivo) [ng/mL] | Cmax [3] [nM] | time of Cmax [3] [min] | hypocalcemic action ([1]; 3.1 µmol/kg (~1 mg/kg) subcutaneous) | IC50 ([2]; Mus musculus, read-out: IC50 in suppressing PTH secretion) [nM] | Compound | calcium set point for PTH secretion ([2]; PAM at 50 nM, vehicle 1.47 mM) [mM] | calcium set point for PTH secretion ([2]; PAM at 500 nM, vehicle 1.5 mM) | suppression of PTH secretion (serum PTH) (serum PTH; [4]) | suppression of PTH secretion (serum PTH) (serum PTH; 10 mg/kg (31 µmole/kg) subcutaneous)
1 | more than 8 hrs | 1.7 | 58.9 | 150 | 15 |  |  | C[C@@H](NCCCc1cccc(C(F)(F)F)c1)c1cccc2ccccc12 [cinacalcet] | 1.23 | ~ 0.94 mM | less effective | fully suppress
2 | more than 8 hrs | 1.6 |  |  | 60 | particularly robust | 998 | C[C@@H](N[C@H]1CCN(c2ccc(CC(=O)O)cc2)C1)c1cccc2ccccc12 [evocalcet] | 1 | 0.76 mM | fully suppress | 

Reference: publication PMC10793424 (bioRxiv, 2024)
